Data reported in PMC5536102 (Biochemistry, 2017).
One block for each molecule: values may come before it. Residues, ends and D or L forms follow the SMILES beside them.

Tests used:
purified human αIIbβ3 = purified human αIIbβ3 (Homo sapiens, UniProt P05106+P08514); format: binding; conditions: for average binding affinity constant (Kb), Kb = kon/koff: two-dimensional affinity calculated from kon and koff, Mn2+-activated αIIbβ3
How it was run: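 Peptides covalently coupled to amine-functionalized latex beads. Purified human αIIbβ3, Mn2+-activated, immobilized for 2 h at 4 °C on glutaraldehyde-activated, polyacrylamide-coated 5-μm silica pedestals. At room temperature, the laser-trapped bead oscillated at 10 Hz (0.8 μm peak-to-peak, 2000 pN/s) against the pedestal for set contact times T. Binding probability versus T was fitted kinetically; αIIbβ3 density ~3000 molecules/μm² gave kon; Kb = 1/Kd = kon/koff.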

αIIbβ3 = conditions: based on a theoretical model; ref 49 (Dutta et al.); cited from earlier work
[1] = target: integrin αIIbβ3 headpiece (Homo sapiens) (UniProt P08514); conditions: cited from earlier work

fibrinogen, sequence (P02671 36-866): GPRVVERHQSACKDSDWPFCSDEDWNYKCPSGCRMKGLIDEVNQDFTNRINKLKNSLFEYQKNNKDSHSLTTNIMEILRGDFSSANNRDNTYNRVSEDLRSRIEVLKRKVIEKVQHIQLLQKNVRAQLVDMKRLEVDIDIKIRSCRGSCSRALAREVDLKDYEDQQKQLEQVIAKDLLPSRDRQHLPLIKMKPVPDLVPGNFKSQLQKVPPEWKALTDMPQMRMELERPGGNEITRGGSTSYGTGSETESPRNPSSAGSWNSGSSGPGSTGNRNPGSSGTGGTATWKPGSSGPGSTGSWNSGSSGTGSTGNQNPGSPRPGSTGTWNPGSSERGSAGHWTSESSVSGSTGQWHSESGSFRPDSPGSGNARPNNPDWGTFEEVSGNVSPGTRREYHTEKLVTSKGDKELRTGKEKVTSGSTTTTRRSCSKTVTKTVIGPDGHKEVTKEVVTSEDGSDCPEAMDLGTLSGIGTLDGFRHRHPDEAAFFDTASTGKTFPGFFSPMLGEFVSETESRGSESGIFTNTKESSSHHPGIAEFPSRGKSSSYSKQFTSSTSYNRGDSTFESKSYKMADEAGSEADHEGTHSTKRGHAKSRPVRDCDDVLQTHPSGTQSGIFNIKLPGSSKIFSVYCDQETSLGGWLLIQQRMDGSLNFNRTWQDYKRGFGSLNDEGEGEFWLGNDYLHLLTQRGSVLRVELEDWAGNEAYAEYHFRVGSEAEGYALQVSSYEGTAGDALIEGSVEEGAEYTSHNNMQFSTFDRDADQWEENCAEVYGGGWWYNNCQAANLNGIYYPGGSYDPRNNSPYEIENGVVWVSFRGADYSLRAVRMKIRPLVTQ
fibrinogen, sequence (P02675 45-491, further chain): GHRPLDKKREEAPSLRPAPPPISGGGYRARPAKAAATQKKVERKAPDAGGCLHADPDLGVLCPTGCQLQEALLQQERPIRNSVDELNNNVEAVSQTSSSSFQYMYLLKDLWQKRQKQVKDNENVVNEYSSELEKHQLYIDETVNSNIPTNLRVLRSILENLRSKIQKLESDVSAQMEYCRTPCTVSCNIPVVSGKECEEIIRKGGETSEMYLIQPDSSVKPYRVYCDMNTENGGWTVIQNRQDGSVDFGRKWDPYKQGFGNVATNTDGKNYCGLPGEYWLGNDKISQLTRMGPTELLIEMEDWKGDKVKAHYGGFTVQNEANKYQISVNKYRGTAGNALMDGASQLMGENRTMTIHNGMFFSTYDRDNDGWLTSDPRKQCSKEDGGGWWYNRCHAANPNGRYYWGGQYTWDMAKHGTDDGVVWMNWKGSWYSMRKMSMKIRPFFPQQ
fibrinogen, sequence (P02679 27-453, further chain): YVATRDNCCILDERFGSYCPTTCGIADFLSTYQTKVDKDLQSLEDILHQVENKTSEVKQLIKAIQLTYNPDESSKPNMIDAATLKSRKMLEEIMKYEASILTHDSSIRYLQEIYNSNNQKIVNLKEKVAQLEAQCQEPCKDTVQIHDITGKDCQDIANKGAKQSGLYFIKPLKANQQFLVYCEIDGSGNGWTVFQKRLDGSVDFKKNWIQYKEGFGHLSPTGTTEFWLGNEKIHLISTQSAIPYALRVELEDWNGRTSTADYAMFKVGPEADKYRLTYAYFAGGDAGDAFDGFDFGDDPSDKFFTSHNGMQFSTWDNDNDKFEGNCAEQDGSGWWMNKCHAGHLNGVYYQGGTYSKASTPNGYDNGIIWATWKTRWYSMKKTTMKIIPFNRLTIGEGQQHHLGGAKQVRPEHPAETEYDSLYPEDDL

- koff (purified human αIIbβ3; pH 7.4, read-out: average unbinding rate constant koff): 2.05 ± 0.59 s⁻¹
- average binding affinity constant (Kb), Kb = kon/koff (purified human αIIbβ3): (1.22 ± 0.61) × 10^12 cm^2/mol
Molecule: CC(C)C[C@H](NC(=O)[C@H](Cc1c[nH]cn1)NC(=O)[C@@H](N)Cc1c[nH]cn1)C(=O)NCC(=O)NCC(=O)N[C@@H](C)C(=O)N[C@@H](CCCCN)C(=O)N[C@@H](CCC(N)=O)C(=O)N[C@@H](C)C(=O)NCC(=O)N[C@@H](CC(=O)O)C(=O)N[C@H](C(=O)O)C(C)C [γC-12, His-His-Leu-Gly-Gly-Ala-Lys-Gln-Ala-Gly-Asp-Val] (H-HHLGGAKQAGDV-OH)

Molecule: cyclo (S,S)-L-lysyl-L-tyrosyl-glycyl-L-cystinyl-L-homoarginyl-glycyl-L-aspartyl-L-trytopanyl-L-prolyl-L-cystine [cHarGD]
- dissociation energy (αIIbβ3): 7 to 9 kcal/mol

- average binding affinity constant (Kb), Kb = kon/koff (purified human αIIbβ3): (1.96 ± 0.65) × 10^12 cm^2/mol
Molecule: cyclo[Arg-Gly-Asp-D-Phe-Lys(Cys)] (head to tail) [cRGDFK]

Molecule: fibrinogen (from UniProt P02671)
- Kd [1]: 100 nM
